Measurements reported in ChEMBL document CHEMBL4261586, “Conjugation of a 5-nitrofuran-2-oyl moiety to aminoalkylimidazoles produces non-toxic nitrofurans that are efficacious in vitro and in vivo against multidrug-resistant Mycobacterium tuberculosis” (Eur J Med Chem, 2018).
≈ marks a conversion by molar mass, not a printed value.

Columns and labels:
[1] = test system: Mycobacterium tuberculosis; assay: Antimycobacterial activity against Mycobacterium tuberculosis H37Rv after 7 days by resazurin microtitre plate assay; type: functional; details: 168 h
Procedure, shortened: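 REMA in Middlebrook 7H9 with OADC. Three-week culture vortexed with glass beads, adjusted to 1.0 McFarland (about 3×10⁸ bacteria/mL) and diluted 20-fold. Final concentrations 1.6–200 via 2-fold dilutions; growth control plus 1% ([…] diluted) control. 7 days at 35 °C, then 0.01% resazurin for 18 h; fluorescence ex 520/em 590 nm. MIC taken where fluorescence plateaued or matched the 1% control (t-test).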

[2] = test system: Mycobacterium tuberculosis; assay: Antitubercular activity against Mycobacterium tuberculosis H37Rv infected in C57BL/6 mouse assessed as tubercular foci index at 20 mg/kg, po administered via gavage over 42 days (excluding weekends) (reference value: 23.6 +/- 0.09); type: functional
[3] = test system: Acinetobacter baumannii; assay: Antibacterial activity against Acinetobacter baumannii assessed as diameter of inhibition zone measured after 18 hrs by Kirby-Bauer disk diffusion test; type: functional
[4] = test system: Klebsiella pneumoniae; assay: Antibacterial activity against Klebsiella pneumoniae assessed as diameter of inhibition zone measured after 18 hrs by Kirby-Bauer disk diffusion test; type: functional
[5] = test system: Enterococcus faecium; assay: Antibacterial activity against Enterococcus faecium assessed as diameter of inhibition zone after 18 hrs by Kirby-Bauer disk diffusion test; type: functional
[6] = test system: Mus musculus; assay: Toxicity in C57BL6 mouse assessed as liver mass quotient at 700 to 1100 mg/kg, po measured after 14 days relative to total body weight; type: organism-based; details: in vivo, 336 h
Procedure, shortened: (§1)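 Male C57BL6 mice (19.0–22.0 g), quarantined 14 days, 6 per dose group. Single oral gavage of Tween-80 suspension in water at 700–1100 mg/kg in 100 mg/kg steps; controls (7 mice) received 0.01% Tween-80. Lethality, time to death and clinical signs recorded daily for 14 days, then cervical dislocation and necropsy; heart, lung, liver, spleen and left kidney weights expressed relative to body weight. LD50 calculated by formula from dead/total counts.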

[7] = test system: Mus musculus; assay: (§2) Toxicity in po dosed C57BL6 mouse assessed as lethality measured daily over 14 days of treatment; type: organism-based; details: mouse, in vivo, 336 h; procedure, shortened: as §1
[8] = as §2; type: organism-based; details: C57BL6, mouse, in vivo; procedure, shortened: as §1
[9] = test system: Mus musculus; assay: Toxicity in C57BL6 mouse assessed as lethality at 1100 mg/kg, po measured daily over 14 days of treatment; type: organism-based; details: in vivo, 336 h; procedure, shortened: as §1
[10] = test system: Staphylococcus aureus; assay: Antibacterial activity against Staphylococcus aureus assessed as diameter of inhibition zone after 18 hrs by Kirby-Bauer disk diffusion test; type: functional
[11] = test system: Mycobacterium tuberculosis; assay: Antitubercular activity against Mycobacterium tuberculosis H37Rv infected in C57BL/6 mouse assessed as colony forming units per lung mass unit at 20 mg/kg, po administered via gavage over 42 days (excluding weekends) (reference value: 169.1 +/- 11.83 x 10^3); type: functional
[12] = test system: Pseudomonas aeruginosa; assay: Antibacterial activity against Pseudomonas aeruginosa assessed as diameter of inhibition zone measured after 18 hrs by Kirby-Bauer disk diffusion test; type: functional
[13] = test system: Mus musculus; assay: Toxicity in C57BL6 mouse assessed as left kidney mass quotient at 700 to 1100 mg/kg, po measured after 14 days relative to total body weight; type: organism-based; details: in vivo, 336 h; procedure, shortened: as §1
[14] = test system: Mycobacterium tuberculosis; assay: Antitubercular activity against Mycobacterium tuberculosis H37Rv infected in C57BL/6 mouse assessed as lung mass index at 20 mg/kg, po administered via gavage over 42 days (excluding weekends) (reference value: 2.28 +/- 0.1); type: functional
[15] = test system: Mus musculus; assay: Toxicity in C57BL6 mouse assessed as spleen mass quotient at 700 to 1100 mg/kg, po measured after 14 days relative to total body weight; type: organism-based; details: in vivo, 336 h; procedure, shortened: as §1
[16] = test system: Mus musculus; assay: Toxicity in C57BL6 mouse assessed as heart mass quotient at 700 to 1100 mg/kg, po measured after 14 days relative to total body weight; type: organism-based; details: in vivo, 336 h; procedure, shortened: as §1
[17] = test system: Klebsiella aerogenes; assay: Antibacterial activity against Enterobacter aerogenes assessed as diameter of inhibition zone measured after 18 hrs by Kirby-Bauer disk diffusion test; type: functional
[18] = test system: Mus musculus; assay: Toxicity in C57BL6 mouse assessed as lung mass quotient at 700 to 1100 mg/kg, po measured after 14 days relative to total body weight; type: organism-based; details: in vivo, 336 h; procedure, shortened: as §1
[19] = test system: Mus musculus; assay: Toxicity in C57BL6 mouse assessed as brain mass quotient at 700 to 1100 mg/kg, po measured after 14 days relative to total body weight; type: organism-based; details: in vivo, 336 h
[20] = test system: Mus musculus; assay: Toxicity in C57BL6 mouse assessed as body mass at 700 to 1100 mg/kg, po measured after 14 days (reference value: 22.9 +/- 0.32 g); type: organism-based; details: in vivo, 336 h; procedure, shortened: as §1
[21] = test system: Mus musculus; assay: Toxicity in C57BL6 mouse assessed as lethality at 700 mg/kg, po measured daily over 14 days of treatment; type: organism-based; details: in vivo, 336 h; procedure, shortened: as §1

Cc1cnc(C)n1C1CCN(C(=O)c2ccc([N+](=O)[O-])o2)C1 (configuration not stated)
MIC [1]: 3.1 µg/mL (≈ 10.2 µM)

Cc1cnc(CCNC(=O)c2ccc([N+](=O)[O-])o2)n1C1CCCCCCC1
MIC [1]: 25 µg/mL (≈ 66.8 µM)

Cc1cnc(-c2ccccc2)n1CC1CCN(C(=O)c2ccc([N+](=O)[O-])o2)C1 (configuration not stated)
MIC [1]: 6.2 µg/mL (≈ 16.3 µM)

CCCn1c(C)cnc1C1CN(C(=O)c2ccc([N+](=O)[O-])o2)C1
MIC [1]: 1.6 µg/mL (≈ 5.03 µM) | Activity_index [2]: 2.7 | diameter of the inhibition zone (DIZ) [3]: 25 mm | diameter of the inhibition zone (DIZ) [4]: 0 mm | diameter of the inhibition zone (DIZ) [5]: 0 mm | fold change (FC) [6]: 4.49 | LD16 [7]: 287.5 mg/kg | LD84 [7]: 1037.5 mg/kg | LD100 [7]: 1100 mg/kg | LD50 at 336 h [8]: 900 mg/kg | Activity [9]: Toxic | diameter of the inhibition zone (DIZ) [10]: 15 mm | Activity [11]: 85.9 ×10³ CFU | diameter of the inhibition zone (DIZ) [12]: 0 mm | fold change (FC) [13]: 0.39 | Activity_index [14]: 1.62 | fold change (FC) [15]: 0.23 | fold change (FC) [16]: 0.34 | diameter of the inhibition zone (DIZ) [17]: 19 mm | fold change (FC) [18]: 0.48 | fold change (FC) [19]: 1.11 | Activity [20]: 22.32 g | Activity [21]: Non-Toxic

Cc1cnc(C)n1C1CCCN(C(=O)c2ccc([N+](=O)[O-])o2)C1 (configuration not stated)
MIC [1]: 100 µg/mL (≈ 314 µM)

Cc1cnc(CCNC(=O)c2ccc([N+](=O)[O-])o2)n1C1CCC1
MIC [1]: 6.2 µg/mL (≈ 19.5 µM)

COCCn1c(C)cnc1CC1CCN(C(=O)c2ccc([N+](=O)[O-])o2)CC1
MIC [1]: > 100 µg/mL

Cc1cnc(-c2cccnc2)n1CCC1CCN(C(=O)c2ccc([N+](=O)[O-])o2)CC1
MIC [1]: 100 µg/mL (≈ 244 µM)

Cc1cnc(CC2CCN(C(=O)c3ccc([N+](=O)[O-])o3)C2)n1CC1CC1 (configuration not stated)
MIC [1]: 6.2 µg/mL (≈ 17.3 µM)

Cc1cnc(C2CCCO2)n1CC1CCN(C(=O)c2ccc([N+](=O)[O-])o2)CC1 (configuration not stated)
MIC [1]: 50 µg/mL (≈ 129 µM)

Cc1cnc(Cc2ccccc2)n1CCNC(=O)c1ccc([N+](=O)[O-])o1
MIC [1]: 50 µg/mL (≈ 141 µM)

Cc1cnc(C)n1C1CCN(C(=O)c2ccc([N+](=O)[O-])o2)CC1
MIC [1]: > 100 µg/mL

O=C(O)c1cn(C2CC2)c2cc(N3CCNCC3)c(F)cc2c1=O [CIPROFLOXACIN]
diameter of the inhibition zone (DIZ) [3]: 31 mm | diameter of the inhibition zone (DIZ) [4]: 26 mm | diameter of the inhibition zone (DIZ) [5]: 25 mm | diameter of the inhibition zone (DIZ) [10]: 27 mm | diameter of the inhibition zone (DIZ) [17]: 26 mm

CC[C@@H](CO)NCCN[C@@H](CC)CO [ETHAMBUTOL]
Activity_index [2]: 2.65 | Activity [11]: 85.32 ×10³ CFU | Activity_index [14]: 1.61
